In article PMC3103858 (Chemistry & biology, 2011):

What was measured:
U2OS cells = experiment: BRDU incorporation cell cycle assay; format: cell-based, human
Procedure, shortened: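 U2OS cells in DMEM with 10% FBS were seeded at 1×10^5/ml. After 12 h, they got test compound (50 μM) with or without doxorubicin (5 μM); DMSO and untreated cells were controls. BrdU was added for the 24 h treatment. Cells were fixed, probed with anti-BrdU antibody, then peroxidase. Colour was developed with TMB, stopped, and read as OD at 450 nm.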

p53 binding to CBP = p53 binding to CBP (Homo sapiens, UniProt Q92793); experiment: HA-CBP and Flag-p53 pull-down assay in HEK 293T cells; format: cell-based; conditions: HA-CBP and Flag-p53 over-expressed in 293T cells, doxorubicin treatment
Chain of p53 binding to CBP (Q92793 whole entry): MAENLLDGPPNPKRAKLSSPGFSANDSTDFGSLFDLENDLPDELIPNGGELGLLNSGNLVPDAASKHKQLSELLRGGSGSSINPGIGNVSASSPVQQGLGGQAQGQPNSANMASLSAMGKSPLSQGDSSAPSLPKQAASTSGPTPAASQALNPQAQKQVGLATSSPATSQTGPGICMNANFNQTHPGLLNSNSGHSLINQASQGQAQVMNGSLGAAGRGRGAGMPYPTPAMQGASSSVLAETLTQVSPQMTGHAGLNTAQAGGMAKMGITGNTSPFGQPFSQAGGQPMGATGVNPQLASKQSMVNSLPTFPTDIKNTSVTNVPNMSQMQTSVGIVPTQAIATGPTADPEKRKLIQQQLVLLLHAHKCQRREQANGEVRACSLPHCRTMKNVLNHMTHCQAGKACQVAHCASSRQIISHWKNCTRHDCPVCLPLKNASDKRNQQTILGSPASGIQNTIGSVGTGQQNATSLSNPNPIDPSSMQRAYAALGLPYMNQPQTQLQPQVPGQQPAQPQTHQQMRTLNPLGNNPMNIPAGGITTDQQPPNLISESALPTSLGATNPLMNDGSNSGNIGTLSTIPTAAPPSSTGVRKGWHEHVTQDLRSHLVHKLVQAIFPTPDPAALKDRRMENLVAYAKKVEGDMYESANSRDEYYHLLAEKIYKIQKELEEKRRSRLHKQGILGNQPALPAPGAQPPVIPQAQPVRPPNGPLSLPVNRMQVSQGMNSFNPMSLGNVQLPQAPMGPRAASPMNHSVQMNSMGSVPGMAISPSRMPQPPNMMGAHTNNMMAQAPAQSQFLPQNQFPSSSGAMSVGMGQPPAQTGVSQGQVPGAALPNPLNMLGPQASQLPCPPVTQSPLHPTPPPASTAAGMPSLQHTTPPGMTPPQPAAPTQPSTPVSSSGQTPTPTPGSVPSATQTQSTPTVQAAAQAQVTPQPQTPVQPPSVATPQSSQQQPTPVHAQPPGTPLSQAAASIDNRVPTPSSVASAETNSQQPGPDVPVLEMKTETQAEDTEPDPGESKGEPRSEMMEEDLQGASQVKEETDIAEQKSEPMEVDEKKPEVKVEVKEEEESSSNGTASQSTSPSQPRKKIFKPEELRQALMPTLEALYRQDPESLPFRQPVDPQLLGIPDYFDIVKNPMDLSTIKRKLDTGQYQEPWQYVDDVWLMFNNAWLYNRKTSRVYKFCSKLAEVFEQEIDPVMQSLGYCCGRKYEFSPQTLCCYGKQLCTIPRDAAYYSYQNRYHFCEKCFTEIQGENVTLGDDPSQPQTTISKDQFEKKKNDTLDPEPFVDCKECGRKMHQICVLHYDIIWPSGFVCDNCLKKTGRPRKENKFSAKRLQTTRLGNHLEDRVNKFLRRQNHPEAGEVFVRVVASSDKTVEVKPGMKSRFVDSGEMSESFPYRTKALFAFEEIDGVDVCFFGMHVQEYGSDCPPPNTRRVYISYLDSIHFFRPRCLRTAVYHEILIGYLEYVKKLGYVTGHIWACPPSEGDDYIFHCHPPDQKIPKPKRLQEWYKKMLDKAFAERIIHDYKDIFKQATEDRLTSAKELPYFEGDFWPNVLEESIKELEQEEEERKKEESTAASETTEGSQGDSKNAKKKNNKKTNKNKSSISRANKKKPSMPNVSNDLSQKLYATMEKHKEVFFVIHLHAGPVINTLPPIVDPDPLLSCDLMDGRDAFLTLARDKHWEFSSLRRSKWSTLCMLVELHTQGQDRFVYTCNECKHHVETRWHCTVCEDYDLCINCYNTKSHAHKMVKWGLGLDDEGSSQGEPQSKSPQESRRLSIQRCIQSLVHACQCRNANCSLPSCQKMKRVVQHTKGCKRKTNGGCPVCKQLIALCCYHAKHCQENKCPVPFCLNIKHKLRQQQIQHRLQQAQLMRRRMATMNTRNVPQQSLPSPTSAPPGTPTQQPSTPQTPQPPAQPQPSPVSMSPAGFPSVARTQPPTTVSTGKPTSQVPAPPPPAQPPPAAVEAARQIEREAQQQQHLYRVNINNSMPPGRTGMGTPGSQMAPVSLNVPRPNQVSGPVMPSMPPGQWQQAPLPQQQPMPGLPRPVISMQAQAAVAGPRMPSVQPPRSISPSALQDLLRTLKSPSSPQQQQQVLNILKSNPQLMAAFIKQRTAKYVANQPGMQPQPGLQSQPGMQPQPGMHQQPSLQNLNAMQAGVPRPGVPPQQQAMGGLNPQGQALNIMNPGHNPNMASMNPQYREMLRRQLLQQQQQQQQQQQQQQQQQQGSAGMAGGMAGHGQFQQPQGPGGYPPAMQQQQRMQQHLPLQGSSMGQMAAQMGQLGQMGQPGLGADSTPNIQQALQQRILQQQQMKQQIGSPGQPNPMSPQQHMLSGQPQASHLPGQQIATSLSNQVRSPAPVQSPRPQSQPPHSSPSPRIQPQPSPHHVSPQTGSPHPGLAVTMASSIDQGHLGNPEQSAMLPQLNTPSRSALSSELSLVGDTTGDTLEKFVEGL
Procedure, shortened: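 HEK 293T cells were co-transfected with HA-CBP and Flag-p53 (Fugene 6), then treated with test compound at several concentrations, with or without doxorubicin. CBP was immunoprecipitated on HA-agarose beads. Co-precipitated p53 was detected by western blot with anti-Flag antibody.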

p53 target genes = experiment: RT-PCR array analysis of p53 target genes in U2OS cells; format: cell-based, human
CBP/p300 = format: biochemical; conditions: histone H3 peptide substrate; data not shown
p53 [1] = experiment: western blot analysis of doxorubicin-treated U2OS cells; format: cell-based, human
Procedure, shortened: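 U2OS cells were grown in DMEM with 10% FBS and antibiotics, then exposed 24 h to doxorubicin ± test compound (50 or 100 μM). Lysates were sonicated and cleared at 14,000 rpm for 30 min at 4°C. 30–50 μg protein was run on SDS-PAGE and moved to nitrocellulose, blocked in 5% milk/PBS, probed with primary then HRP secondary (60 min, RT), and developed by ECL.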

p53 [2] = experiment: immunoblot of doxorubicin-treated cardiomyocytes; format: cell-based; conditions: primary neonatal rat cardiomyocytes
Procedure, shortened: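 Neonatal rat ventricular myocytes (1–2-day-old Sprague-Dawley pups) were isolated by trypsin then collagenase digestion and enriched by two preplating rounds. They were cultured in DMEM/F12 with 10% horse serum and 5% FCS, then after 48 h in DMEM/F12 with 1% ITS and 0.1% BSA. Cells were exposed to doxorubicin with or without test compound and immunoblotted for activated p53 and H2AX Ser139 phosphorylation.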

[3] = tested on: p53-dependent p21 luciferase activity; experiment: p21 luciferase assay of doxorubicin-induced p53 activation in U2OS cells; format: cell-based, human
[4] = tested on: primary neonatal rat cardiomyocytes; experiment: TUNEL apoptosis assay in cardiomyocytes; format: cell-based
Procedure, shortened: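 Ventricular myocytes came from 1–2-day-old Sprague-Dawley rats: trypsin overnight at 4°C, collagenase 45 min at 37°C, two preplating rounds. Cells were grown in DMEM/F12 with 10% horse serum and 5% FCS, switched after 48 h to DMEM/F12 with 1% ITS and 0.1% BSA. Doxorubicin was given 24 h ± test compound. Cells on coverslips were fixed in 4% PFA/PBS, permeabilised with 0.5% Tween 20 for 10 min, and TUNEL-labelled with FITC-nucleotide. Triplicates on three days.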

[5] = U2OS cells, 50 or 100 μM, 24 hours
[6] = nuclear extracts from U2OS cells

SMILES	decrease of BRDU incorporation (U2OS cells; doxorubicin treatment of U2OS cells) [%]	inhibition of p53 binding to CBP (p53 binding to CBP)	prevention of doxorubicin-induced cell cycle arrest (BRDU incorporation) (U2OS cells; 50 μM compound, doxorubicin 5 μM, U2OS cells, 24 hours)	toxicity to the cells (U2OS cells; U2OS cells, 50 μM)	doxorubicin-induced expression of p53 target genes (CCNE2, CCNG2, CDC2, CDC25A, CDKN1A, CDKN2A, GADD45A, E2F1, E2F3, PCNA, SESN1, SESN2) (p53 target genes)	direct inhibition of lysine acetyltransferase activity (CBP/p300)	expression of p53 target genes p21, PUMA and 14-3-3s induced by doxorubicin (p53 [1]; [5])	levels of p53 protein, p53S15p and p53K382ac induced by doxorubicin (p53 [1]; [5])	level or functional phosphorylation state of ATM and CHK1 (p53 [1]; U2OS cells, doxorubicin)	H3 acetylation at Lys9 (p53 [1]; [6])	histone H3 phosphorylation at Ser10 (p53 [1]; [6])	doxorubicin induced p53 activation (p53 [2])	H2AX phosphorylation at Ser139 (p53 [2]; doxorubicin)	IC50 ([3]; Homo sapiens, U2OS, read-out: IC50 inhibition of p53-induced p21 activation) [µM]	suppression of p21 expression ([3]; U2OS cells, doxorubicin, 50 μM)	toxicity of its own [4]	inhibition of doxorubicin-induced apoptosis ([4]; doxorubicin 24 hours)
COc1cccc2c1C(=O)c1c(O)c3c(c(O)c1C2=O)C[C@@](O)(C(=O)CO)C[C@@H]3O[C@H]1C[C@H](N)[C@H](O)[C@H](C)O1 [doxorubicin, reference compound]	45	–	–	–	–	–	–	–	–	–	–	–	–	–	–	–	–
Cc1cc(N=Nc2cc(S(=O)(=O)O)c(C)cc2C)c(N)cc1O [Ischemin / MS120, 5-(2-amino-4-hydroxy-5-methyl-phenylazo)-2,4-dimethyl-benzenesulfonic acid]	–	inhibiting in a dose-dependent manner	almost completely prevented	not toxic	differentially reduce	ruled out	significantly decreased	marked reduction	did not affect	decrease	increase	able to inhibit	did not alter	5	nearly completely suppresses	no toxicity of its own	effectively inhibit
